From ChEMBL document CHEMBL3785023, “Development and Pharmacological Characterization of Selective Blockers of 2-Arachidonoyl Glycerol Degradation with Efficacy in Rodent Models of Multiple Sclerosis and Pain” (J Med Chem, 2016)
Activity calls are given as the source filed them.

How the values were obtained:
[1] = target: T1, Fatty-acid amide hydrolase 1 (Homo sapiens, UniProt O00519); experiment: Inhibition of recombinant C-terminal His-tagged human FAAH expressed in sf21 cells using N-arachidonoyl-[14C]-ethanolamine as substrate assessed as reduction in [14C]ethanolamine production incubated for 30 mins by scintillation counting method
T1 sequence (O00519 whole entry): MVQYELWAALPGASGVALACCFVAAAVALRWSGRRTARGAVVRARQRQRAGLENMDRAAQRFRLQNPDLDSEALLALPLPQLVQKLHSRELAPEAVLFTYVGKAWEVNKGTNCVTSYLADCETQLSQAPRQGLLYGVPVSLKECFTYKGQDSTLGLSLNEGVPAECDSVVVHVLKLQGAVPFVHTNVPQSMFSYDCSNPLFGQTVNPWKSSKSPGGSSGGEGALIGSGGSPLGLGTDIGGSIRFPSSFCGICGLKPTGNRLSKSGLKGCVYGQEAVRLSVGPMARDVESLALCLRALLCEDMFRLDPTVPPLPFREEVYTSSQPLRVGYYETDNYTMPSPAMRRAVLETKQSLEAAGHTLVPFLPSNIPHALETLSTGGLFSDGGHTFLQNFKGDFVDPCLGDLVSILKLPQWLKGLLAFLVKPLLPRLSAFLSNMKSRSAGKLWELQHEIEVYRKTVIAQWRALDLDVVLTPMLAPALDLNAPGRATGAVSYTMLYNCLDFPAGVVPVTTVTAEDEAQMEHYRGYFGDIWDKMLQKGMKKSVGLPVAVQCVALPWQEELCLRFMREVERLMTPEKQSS
Outline: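 Human recombinant FAAH (2 µg/sample) incubated in 50 mM Tris-HCl, pH 9.5, 37 °C, 30 min with N-arachidonoyl-[14C]-ethanolamine diluted with unlabelled AEA. [14C]-ethanolamine released was quantified by scintillation counting of the aqueous phase after extraction with 2 volumes CHCl3/MeOH 1:1. Values are means of three experiments.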

[2] = test system: Heart; experiment: Cardiotoxicity in Langendorff-perfused Sprague-Dawley rat heart assessed as intraventricular conduction time at 0.1 uM by ECG analysis (reference value: 14.26 +/- 0.71 milliseconds); format: toxicity, tissue-based, Cardiac ventricle
[3] = test system: Heart; experiment: Cardiotoxicity in Langendorff-perfused Sprague-Dawley rat heart assessed as corrected time duration of action potential at 0.1 uM by ECG analysis (reference value: 155.26 +/- 2.96 milliseconds); format: toxicity, tissue-based
[4] = test system: Heart; experiment: Cardiotoxicity in Langendorff-perfused Sprague-Dawley rat heart assessed as heart rate at 0.001 uM by ECG analysis (reference value: 252.78 +/- 9.28 bpm); format: toxicity, tissue-based
[5] = test system: Heart; experiment: Cardiotoxicity in Langendorff-perfused Sprague-Dawley rat heart assessed as atrioventricular conduction time at 1 uM by ECG analysis (reference value: 45.62 +/- 4.49 milliseconds); format: toxicity, tissue-based
[6] = test system: Heart; experiment: Cardiotoxicity in Langendorff-perfused Sprague-Dawley rat heart assessed as coronary perfusion pressure at 1 uM (reference value: 57.45 +/- 2.58 mmHg); format: toxicity, tissue-based
[7] = test system: Heart; experiment: Cardiotoxicity in Langendorff-perfused Sprague-Dawley rat heart assessed as time duration of cardiac cycle length at 0.01 uM by ECG analysis (reference value: 238.38 +/- 9.23 milliseconds); format: toxicity, tissue-based
[8] = test system: Mus musculus; experiment: In vivo inhibition of MAGL in CD-1 mouse assessed as 2-AG level in spinal cord at 0.3 mg/kg, ip coadministered with formalin by LC-MS analysis (reference value: 3.8 +/- 0.4 pmol/g); format: functional
[9] = test system: Heart; experiment: Cardiotoxicity in Langendorff-perfused Sprague-Dawley rat heart assessed as time duration of action potential at 0.1 uM by ECG analysis (reference value: 75.65 +/- 0.87 milliseconds); format: toxicity, tissue-based
[10] = target: T2, Monoglyceride lipase (Homo sapiens, UniProt Q99685); experiment: Inhibition of recombinant C-terminal His6-tagged human MAGL expressed in Escherichia coli using 2-arachidonoyl-[3H]-glycerol as substrate preincubated for 10 mins followed by substrate addition measured after 20 mins by scintillation counting method
T2 sequence (Q99685 whole entry): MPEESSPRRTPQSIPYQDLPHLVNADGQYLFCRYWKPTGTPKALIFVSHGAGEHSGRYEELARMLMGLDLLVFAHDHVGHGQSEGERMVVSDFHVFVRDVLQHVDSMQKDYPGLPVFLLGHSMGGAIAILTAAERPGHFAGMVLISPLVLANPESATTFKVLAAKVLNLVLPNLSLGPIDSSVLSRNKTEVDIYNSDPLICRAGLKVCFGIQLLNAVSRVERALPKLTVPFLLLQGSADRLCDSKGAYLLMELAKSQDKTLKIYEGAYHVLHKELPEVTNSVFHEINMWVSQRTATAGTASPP
Outline: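 Human recombinant MGL (10,000xg cytosolic fraction, 0.05 µg/sample) is pre-incubated with compound for 10 min. It is then incubated 20 min at 37 °C in 50 mM Tris-HCl pH 7.0 with 2-arachidonoyl-[3H]-glycerol diluted with unlabelled 2-AG. The mix is extracted with 2 vol CHCl3/MeOH 1:1, and [3H]-glycerol in the aqueous phase is counted by scintillation. Values are means of three experiments.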

[11] = test system: Heart; experiment: Cardiotoxicity in Langendorff-perfused Sprague-Dawley rat heart assessed as atrioventricular conduction time at 0.1 uM by ECG analysis (reference value: 45.62 +/- 4.49 milliseconds); format: toxicity, tissue-based
[12] = test system: Salmonella typhimurium; experiment: Mutagenicity in Salmonella typhimurium TA98 assessed as increase in number of colonies up to >200 uM by Ames test in presence of S9 fraction; format: toxicity, organism-based; conditions: salmonella enterica subsp. enterica serovar typhimurium
[13] = test system: Mus musculus; experiment: In vivo inhibition of MAGL in CD-1 mouse assessed as 2-AG level in pawskin at 0.3 mg/kg, ip coadministered with formalin by LC-MS analysis (reference value: 10.8 +/- 1.5 pmol/g); format: functional
[14] = test system: Mus musculus; experiment: Inhibition of demyelination in experimental autoimmune encephalomyelitis C57BL/6J mouse spinal cord at 3 mg/kg, ip administered post CB2 antagonist/inverse agonist AM630 addition by luxol fast blue staining based microscopic analysis; format: functional, organism-based
Outline: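 EAE induced in female C57BL/6J mice with MOG35-55, then 3 mg/kg i.p. daily. AM251 or AM630 (1 mg/kg), where used, given 10 min before each dose. Spinal cord white matter stained with Luxol Fast Blue and demyelinated areas assessed by microscopy.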

[15] = test system: Mus musculus; experiment: Analgesic activity in CD-1 mouse model of oxaliplatin-induced neuropathic pain assessed as reversal of lowering of threshold to cold stimuli at 10 mg/kg, po coadministered with oxaliplatin for 14 days measured 24 hrs post last dose by cold plate test; format: functional, organism-based
[16] = Selectivity ratio of IC50 for human recombinant C-terminal His-tagged FAAH expressed in sf21 cells to IC50 for recombinant C-terminal His6-tagged human MAGL expressed in Escherichia coli
Outline: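 Ratio of IC50 values from two radiometric assays, each read by scintillation counting of the aqueous phase after CHCl3/MeOH 1:1 extraction. MGL assay: 10,000xg cytosolic fraction of human recombinant MGL (0.05 µg/sample), 50 mM Tris-HCl pH 7.0, 37 °C, 20 min, 2-arachidonoyl-[3H]-glycerol. FAAH assay: human recombinant FAAH (2 µg/sample), pH 9.5, 37 °C, 30 min, [14C]-anandamide. Means of three experiments.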

Row | Structure (SMILES) | IC50 [1] [nM] | Time [2] [ms] | Time [3] [ms] | Activity [4] [bpm] | Time [5] [ms] | Activity [6] [mmHg] | Time [7] [ms] | Activity [8] [pmol/g] | Time [9] [ms] | IC50 [10] [nM] | Time [11] [ms] | Activity [12] | Activity [13] [pmol/g] | inhibition [14] | Activity [15] | Ratio IC50 [16]
1 | O=C1[C@H](c2ccc(F)cc2)[C@@H](c2ccc3c(c2)OCO3)N1C1CCN(C(=O)n2cncn2)CC1 (racemic) [listing 1 of 2 here] | 2880 | 13.75 | 154.6 | 254.38 | 46.67 | 75.19 | 236.8 | 6.6 | 75.36 | 196 | 46.18 | Non-toxic | 14.1 |  |  | 
2 | O=C1[C@H](c2ccc(F)cc2)[C@@H](c2ccc3c(c2)OCO3)N1C1CCN(C(=O)n2cncn2)CC1 (racemic) [listing 2 of 2 here] |  |  |  |  |  |  |  |  |  |  |  |  |  | inactive | Active | 389
